In brackets after ≈: the same amount, converted by molar mass. Activity calls are given as the source filed them. No cut-off for these calls is given here.
Tests used:
Staphylococcus aureus [1] = experiment: Antibacterial activity against methicillin-resistant Staphylococcus aureus 33815 infected in in vitro pharmacokinetic model assessed as time required to 99% killing at 1500 mg, iv every 8 hrs using 10^6 CFU/ml inoculum; type: functional
Staphylococcus aureus [2] = experiment: Antibacterial activity against methicillin-resistant Staphylococcus aureus 33820 infected in in vitro pharmacokinetic model assessed as time required to 99.9% killing at 1500 mg, iv every 8 hrs using 10^6 CFU/ml inoculum; type: functional
Staphylococcus aureus [3] = experiment: AUBKC (0 to 24 hrs) in methicillin-resistant Staphylococcus aureus 33922 infected in in vitro pharmacokinetic model at 750 mg, iv every 8 hrs using 10^6 CFU/ml inoculum; type: functional
In short: (§1)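 Single-compartment dilutional in vitro PK model at 37°C in 10% Mueller-Hinton broth, stirred, flow 132 ml/h. […] Inoculum 10^6 CFU/ml added 45 min before dosing, or 10^8 CFU/ml run overnight. Viable counts with β-lactamase neutralisation. AUBKC by log-linear trapezoidal rule, at least triplicate.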

Staphylococcus aureus [4] = experiment: Antibacterial activity against methicillin-resistant Staphylococcus aureus 33829 by broth dilution method; type: functional
In short: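 MIC by CLSI broth dilution, or by broth dilution in 10% Mueller-Hinton broth at nondoubling dilutions.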

Staphylococcus aureus [5] = experiment: Antibacterial activity against methicillin-resistant Staphylococcus aureus 33820 by broth dilution method; type: functional
In short: (§2)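 Standard CLSI broth dilution MIC.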

Staphylococcus aureus [6] = experiment: Antibacterial activity against methicillin-resistant Staphylococcus aureus 33815 by broth dilution method; type: functional; in short: as §2
Staphylococcus aureus [7] = experiment: Antibacterial activity against methicillin-resistant Staphylococcus aureus 33820 by 10% MH broth method; type: functional
In short: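 Broth dilution MIC per CLSI, run in 10% Mueller-Hinton broth at nondoubling dilutions.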

Staphylococcus aureus [8] = experiment: Antibacterial activity against methicillin-resistant Staphylococcus aureus 33815 by 10% MH broth method; type: functional
In short: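 Broth dilution MIC per CLSI but in 10% Mueller-Hinton broth, using nondoubling dilutions.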

Staphylococcus aureus [9] = experiment: Antibacterial activity against methicillin-resistant Staphylococcus aureus 33827 infected in in vitro pharmacokinetic model assessed as time required to 99.9% killing at 750 mg, iv every 8 hrs using 10^8 CFU/ml inoculum; type: functional
In short: (§3)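 Single-compartment dilutional in vitro PK model, 10% Mueller-Hinton broth, 37°C, stirred, dilution 132 ml/h. […] Inoculum 10^6 CFU/ml (added 45 min pre-dose) or 10^8 CFU/ml (run overnight). Viable counts by spiral plating, beta-lactamase neutralization, detection limit 10^2 CFU/ml. At least triplicate.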

Staphylococcus aureus [10] = experiment: AUBKC (0 to 24 hrs) in methicillin-resistant Staphylococcus aureus 33922 infected in in vitro pharmacokinetic model at 1500 mg, iv every 8 hrs using 10^8 CFU/ml inoculum; type: functional; in short: as §1
Staphylococcus aureus [11] = experiment: T>MIC in methicillin-sensitive Staphylococcus aureus 5956 infected in vitro pharmacokinetic model at 1500 mg, iv every 8 hrs; type: functional
Staphylococcus aureus [12] = experiment: AUBKC (0 to 48 hrs) in against methicillin-resistant Staphylococcus aureus 33815 infected in in vitro pharmacokinetic model at 750 mg, iv every 8 hrs using 10^8 CFU/ml inoculum; type: functional; in short: as §1
Staphylococcus aureus [13] = experiment: AUBKC (0 to 48 hrs) in methicillin-resistant Staphylococcus aureus 33815 infected in in vitro pharmacokinetic model at 1500 mg, iv every 8 hrs using 10^8 CFU/ml inoculum; type: functional; in short: as §1
Staphylococcus aureus [14] = experiment: Antibacterial activity against methicillin-resistant Staphylococcus aureus 33827 assessed as viable count at 2 times of MIC after 24 hrs using 10^6 CFU/ml inoculum; type: functional, organism-based
Staphylococcus aureus [15] = experiment: Antibacterial activity against methicillin-resistant Staphylococcus aureus 33815 in in vitro pharmacokinetic model assessed as viable count at 4 times of MIC; type: functional
In short: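 Preexposure population analysis profile: model sample at time zero plated on nutrient agar with tomopenem at multiples of the MIC. Growth counted as log CFU/ml, detection limit 2 log10.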

Staphylococcus aureus [16] = experiment: Antibacterial activity against methicillin-sensitive Staphylococcus aureus 5956 infected in in vitro pharmacokinetic model assessed as reduction in viable count at 750 mg, iv every 8 hrs measured after 24 hrs using 10^6 CFU/ml inoculum; type: functional
Staphylococcus aureus [17] = experiment: Antibacterial activity against methicillin-resistant Staphylococcus aureus 33827 infected in in vitro pharmacokinetic model assessed as reduction in viable count at 750 mg, iv every 8 hrs measured after 24 hrs using 10^6 CFU/ml inoculum; type: functional; in short: as §3
Staphylococcus aureus [18] = experiment: Antibacterial activity against methicillin-resistant Staphylococcus aureus 33922 infected in in vitro pharmacokinetic model assessed as reduction in viable count at 750 mg, iv every 8 hrs measured after 36 hrs using 10^6 CFU/ml inoculum; type: functional
Staphylococcus aureus [19] = experiment: Antibacterial activity against methicillin-resistant Staphylococcus aureus 33921 assessed as viable count at 4 times of MIC after 48 hrs using 10^6 CFU/ml inoculum; type: functional, organism-based
Staphylococcus aureus [20] = experiment: Antibacterial activity against methicillin-resistant Staphylococcus aureus 33922 assessed as viable count at 4 times of MIC after 48 hrs using 10^6 CFU/ml inoculum; type: functional, organism-based
Staphylococcus aureus [21] = experiment: T>MIC for static effect in methicillin-sensitive Staphylococcus aureus 5956 in in vitro pharmacokinetic model after 24 hrs using 10^6 CFU/ml inoculum; type: functional
Staphylococcus aureus [22] = experiment: T>MIC for static effect in methicillin-resistant Staphylococcus aureus 33827 in in vitro pharmacokinetic model after 24 hrs using 10^6 CFU/ml inoculum; type: functional
Staphylococcus aureus [23] = experiment: T>MIC for static effect in methicillin-resistant Staphylococcus aureus 33820 in in vitro pharmacokinetic model after 24 hrs using 10^6 CFU/ml inoculum; type: functional
Staphylococcus aureus [24] = experiment: T>MIC for 1-log drop in count in methicillin-resistant Staphylococcus aureus 33820 in in vitro pharmacokinetic model after 24 hrs using 10^6 CFU/ml inoculum; type: functional
Staphylococcus aureus [25] = experiment: T>MIC for 3-log drop in count in methicillin-resistant Staphylococcus aureus 33820 in in vitro pharmacokinetic model after 24 hrs using 10^6 CFU/ml inoculum; type: functional
Staphylococcus aureus [26] = experiment: T>MIC for 4-log drop in count in methicillin-resistant Staphylococcus aureus 33922 in in vitro pharmacokinetic model after 24 hrs using 10^6 CFU/ml inoculum; type: functional
Staphylococcus aureus [27] = experiment: T>MIC for 4-log drop in count in methicillin-sensitive Staphylococcus aureus 5956 in in vitro pharmacokinetic model after 24 hrs using 10^8 CFU/ml inoculum; type: functional
In short: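 Dose-ranging: 7–13 simulated regimens per strain giving T>MIC of 0–100% (MIC from 10% MHB), at 106 or 10^8 CFU/ml as stated.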

Staphylococcus aureus [28] = experiment: Antibacterial activity against methicillin-resistant Staphylococcus aureus 33829 infected in in vitro pharmacokinetic model assessed as reduction in viable count at 1500 mg, iv every 8 hrs measured after 24 hrs using 10^6 CFU/ml inoculum; type: functional; in short: as §3
Staphylococcus aureus [29] = experiment: Antibacterial activity against methicillin-sensitive Staphylococcus aureus 5956 infected in in vitro pharmacokinetic model assessed as reduction in viable count at 1500 mg, iv every 8 hrs measured after 48 hrs using 10^6 CFU/ml inoculum; type: functional
Staphylococcus aureus [30] = experiment: Antibacterial activity against methicillin-resistant Staphylococcus aureus 33815 infected in in vitro pharmacokinetic model assessed as time required to 99.9% killing at 750 mg, iv every 8 hrs using 10^6 CFU/ml inoculum; type: functional

Q: What does the source list for `C[C@@H](O)[C@H]1C(=O)N2C(C(=O)O)=C(S[C@H]3C[C@@H](C(=O)N4CC[C@H](NC(=O)CNC(=N)N)C4)N(C)C3)[C@H](C)[C@H]12` [TOMOPENEM]?
A: Time (Staphylococcus aureus [1]): 3 h; Time (Staphylococcus aureus [2]): 12 h; AUBC (Staphylococcus aureus [3]): 20.2 log10CFU/ml.hr; MIC (Staphylococcus aureus [4]): 2 µg/mL (≈ 3.72 µM); MIC (Staphylococcus aureus [5]): 16 µg/mL (≈ 29.8 µM); MIC (Staphylococcus aureus [6]): 16 µg/mL (≈ 29.8 µM); MIC (Staphylococcus aureus [7]): 6 µg/mL (≈ 11.2 µM); MIC (Staphylococcus aureus [8]): 6 µg/mL (≈ 11.2 µM); Time (Staphylococcus aureus [9]): 12 h; AUBC (Staphylococcus aureus [10]): 100.1 log10CFU/ml.hr; fT>MIC (Staphylococcus aureus [11]): 100%; AUBC (Staphylococcus aureus [12]): 119 log10CFU/ml.hr; AUBC (Staphylococcus aureus [13]): 152.6 log10CFU/ml.hr; Activity (Staphylococcus aureus [14]): inactive; log10CFU/ml (Staphylococcus aureus [15]): <2; log10CFU/ml (Staphylococcus aureus [16]): 4.3; log10CFU/ml (Staphylococcus aureus [17]): 3.6; log10CFU/ml (Staphylococcus aureus [18]): 4; Activity (Staphylococcus aureus [19]): Active; Activity (Staphylococcus aureus [20]): inactive; fT>MIC (Staphylococcus aureus [21]): 6%; fT>MIC (Staphylococcus aureus [22]): 15.4%; fT>MIC (Staphylococcus aureus [23]): 5.9%; fT>MIC (Staphylococcus aureus [24]): 9.9%; fT>MIC (Staphylococcus aureus [25]): 20.4%; fT>MIC (Staphylococcus aureus [26]): 21.5%; fT>MIC (Staphylococcus aureus [27]): 20.1%; log10CFU/ml (Staphylococcus aureus [28]): 4.2; log10CFU/ml (Staphylococcus aureus [29]): 4.4; Time (Staphylococcus aureus [30]): 12 h
